In ChEMBL document CHEMBL3425426, “Discovery of DS-1558: A Potent and Orally Bioavailable GPR40 Agonist” (ACS Med Chem Lett, 2015):
Activity calls are given as the source filed them. The rule behind the calls is not given here.

What was measured:
[1] = system: Rattus norvegicus; experiment: Reduction in glucose excursion in ZDF rat at 10 mg/kg, po dosed 30 mins before glucose challenge by OGTT method; assay type: functional, organism-based; set-up: dose 10 mg/kg
How it was run: (§1)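 Male Zucker diabetic fatty rats, 9 weeks old, n = 6 per group. Oral dose given 30 min before an oral glucose challenge of 2 g/kg. Plasma glucose and plasma insulin were followed over time after the challenge. Values are reported as mean ± standard error.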

[2] = system: Rattus norvegicus; experiment: Increase in plasma insulin level in ZDF rat at 10 mg/kg, po dosed 30 mins before glucose challenge by OGTT method; assay type: functional, organism-based; set-up: dose 10 mg/kg; how it was run: as §1
[3] = biological target: Free fatty acid receptor 1 (Homo sapiens, UniProt O14842); experiment: Agonist activity at human GPR40 expressed in CHO cells assessed as calcium flux by FLIPR assay; assay type: functional, cell-based
Chain of Free fatty acid receptor 1 (O14842 whole entry): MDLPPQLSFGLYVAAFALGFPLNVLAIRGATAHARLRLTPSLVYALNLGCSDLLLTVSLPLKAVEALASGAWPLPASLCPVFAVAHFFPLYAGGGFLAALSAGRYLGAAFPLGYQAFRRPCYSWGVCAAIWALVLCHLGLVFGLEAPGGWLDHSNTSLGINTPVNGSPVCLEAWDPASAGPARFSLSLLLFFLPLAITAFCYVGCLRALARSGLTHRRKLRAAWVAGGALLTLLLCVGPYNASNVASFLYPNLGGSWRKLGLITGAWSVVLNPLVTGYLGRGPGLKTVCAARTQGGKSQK

[4] = biological target: T1, Peroxisome proliferator-activated receptor gamma (Homo sapiens, UniProt P37231); experiment: Agonist activity at PPARgamma (unknown origin)
T1 sequence (P37231 whole entry): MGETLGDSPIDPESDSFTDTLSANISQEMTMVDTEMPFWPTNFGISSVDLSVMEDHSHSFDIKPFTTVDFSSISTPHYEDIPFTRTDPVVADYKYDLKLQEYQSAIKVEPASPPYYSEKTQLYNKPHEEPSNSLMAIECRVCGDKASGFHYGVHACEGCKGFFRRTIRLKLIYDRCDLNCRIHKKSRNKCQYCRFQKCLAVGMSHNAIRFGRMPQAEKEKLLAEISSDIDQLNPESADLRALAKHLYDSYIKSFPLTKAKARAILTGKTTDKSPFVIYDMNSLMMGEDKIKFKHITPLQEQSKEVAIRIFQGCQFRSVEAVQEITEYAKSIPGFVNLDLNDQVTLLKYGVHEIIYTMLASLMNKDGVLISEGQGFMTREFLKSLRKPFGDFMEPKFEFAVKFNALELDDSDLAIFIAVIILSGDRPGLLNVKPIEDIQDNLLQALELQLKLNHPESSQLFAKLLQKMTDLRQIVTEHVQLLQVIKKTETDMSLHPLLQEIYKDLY

[5] = biological target: T2, Peroxisome proliferator-activated receptor gamma (Homo sapiens) (UniProt P37231); experiment: Agonist activity at PPARgamma (unknown origin) relative to rosiglitazone
T2 sequence (whole entry): T1 sequence (P37231 whole entry)

Structure (SMILES) | EC50 [3] | also measured
N[C@@H](CC(=O)N1CCn2c(nnc2C(F)(F)F)C1)Cc1cc(F)c(F)cc1F | – | Activity [1]: Active; Activity [2]: Active
CCOc1cccc2c1CC[C@H]2Oc1ccc([C@H](CC(=O)O)OCC)cc1 | 63 nM | –
CCO[C@@H](CC(=O)O)c1ccc(O[C@@H]2CCc3ccccc32)cc1 | 31 nM | –
CCO[C@H](CC(=O)O)c1ccc(O[C@@H]2CCc3c2cccc3C(F)(F)F)cc1 | 330 nM | –

More lines, in order of falling EC50 [3], values ahead:

EC50 [3] | Structure (SMILES) | also measured
360 nM | CCO[C@H](CC(=O)O)c1ccc(OCc2ccc(Cl)c(Cl)c2)cc1 | –
69 nM | CCO[C@@H](CC(=O)O)c1ccc(O[C@H]2CCc3ccccc32)cc1 | –
29 nM | CCO[C@@H](CC(=O)O)c1ccc(O[C@@H]2CCc3c(C)cccc32)cc1 | –
5.3 nM | CCO[C@@H](CC(=O)O)c1ccc(OCc2ccc(C(F)(F)F)cc2)cc1 | EC50 [4]: 10400 nM; Emax [5]: 11.3%
5 nM | CCO[C@@H](CC(=O)O)c1ccc(O[C@@H]2CCc3c(Cl)cccc32)cc1 | –
